The values below come from ChEMBL document CHEMBL3046529, “Chiral gamma-aryl-1H-1,2,4-triazole derivatives as highly potential antifungal agents: Design, synthesis, structure, and in vitro fungicidal activities” (J Agric Food Chem, 2008).

For assay [1], the system named is Botrytis cinerea. Nature of the assay: In vitro fungicidal activity against Botryotinia fuckeliana assessed as mycelial growth inhibition at 26 degC after 48 hr by agar diffusion assay. Format: functional, organism-based. (In general: A growth-free zone around the sample is the usual read-out of agar diffusion tests.)
Assay [2] relates to Rhizoctonia solani. Description: In vitro fungicidal activity against Rhizoctonia solani assessed as mycelial growth inhibition at 26 degC after 48 hr by agar diffusion assay. It counts as functional, organism-based.
Assay [3] relates to Fusarium oxysporum. Nature of the assay: In vitro fungicidal activity against Fusarium oxysporum assessed as mycelial growth inhibition at 50 mg/l at 26 degC after 48 hr by agar diffusion assay. Format: functional. The note with it: read-out: GI.
Assay [4] has as its system Fusarium graminearum. Nature of the assay: In vitro fungicidal activity against Fusarium graminearum assessed as mycelial growth inhibition at 26 degC after 48 hr by agar diffusion assay. It counts as functional, organism-based.
The test system of assay [5] is Botrytis cinerea. Nature of the assay: In vitro fungicidal activity against Botryotinia fuckeliana assessed as mycelial growth inhibition at 50 mg/l at 26 degC after 48 hr by agar diffusion assay. Format: functional. The note with it: read-out: GI.
Assay [6] deals with Fusarium oxysporum. Description: In vitro fungicidal activity against Fusarium oxysporum assessed as mycelial growth inhibition at 26 degC after 48 hr by agar diffusion assay. Format: functional, organism-based.
For assay [7], the system named is Colletotrichum gossypii. Nature of the assay: In vitro fungicidal activity against Colletotrichum gossypii assessed as mycelial growth inhibition at 26 degC after 48 hr by agar diffusion assay. Format: functional, organism-based.
Assay [8] deals with Dothiorella gregaria. Description: In vitro fungicidal activity against Dothiorella gregaria assessed as mycelial growth inhibition at 50 mg/l at 26 degC after 48 hr by agar diffusion assay. The note with it: read-out: GI. Format: functional.
Assay [9] has as its system Fusarium graminearum. Description: In vitro fungicidal activity against Fusarium graminearum assessed as mycelial growth inhibition at 100 mg/l at 26 degC after 48 hr by agar diffusion assay. The note with it: read-out: GI. Format: functional. The method, boiled down: (§1)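 Compound is dissolved in DMF and added aseptically to autoclaved agar that has cooled to about 45-50 °C, giving 100 mg/L in the medium. Solvent never exceeds […]. Plain medium is the blank. A 5 mm mycelial plug, cut from the margin of an actively growing colony, goes in the plate centre. Three replicate plates are sealed and kept at 26 °C in darkness. Colony diameter is read at 48 h. Inhibition % = (control − treated diameter)/control diameter.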

Assay [10] deals with Dothiorella gregaria. Nature of the assay: In vitro fungicidal activity against Dothiorella gregaria assessed as mycelial growth inhibition at 100 mg/l at 26 degC after 48 hr by agar diffusion assay. It counts as functional. The note with it: read-out: GI. The method, boiled down:
as §1

For assay [11], the system named is Rhizoctonia solani. Nature of the assay: In vitro fungicidal activity against Rhizoctonia solani assessed as mycelial growth inhibition at 50 mg/l at 26 degC after 48 hr by agar diffusion assay. It counts as functional. The note with it: read-out: GI.
For assay [12], the system named is Fusarium oxysporum. Description: In vitro fungicidal activity against Fusarium oxysporum assessed as mycelial growth inhibition at 100 mg/l at 26 degC after 48 hr by agar diffusion assay. It counts as functional. The note with it: read-out: GI. Put shortly: as §1
In assay [13] the test system is Fusarium graminearum. Nature of the assay: In vitro fungicidal activity against Fusarium graminearum assessed as mycelial growth inhibition at 50 mg/l at 26 degC after 48 hr by agar diffusion assay. It counts as functional. The note with it: read-out: GI.
Assay [14] relates to Colletotrichum gossypii. Description: In vitro fungicidal activity against Colletotrichum gossypii assessed as mycelial growth inhibition at 100 mg/l at 26 degC after 48 hr by agar diffusion assay. The note with it: read-out: GI. Format: functional. Put shortly: as §1
In assay [15] the test system is Dothiorella gregaria. Description: In vitro fungicidal activity against Dothiorella gregaria assessed as mycelial growth inhibition at 26 degC after 48 hr by agar diffusion assay. Format: functional, organism-based.
Assay [16] has as its system Botrytis cinerea. Nature of the assay: In vitro fungicidal activity against Botryotinia fuckeliana assessed as mycelial growth inhibition at 100 mg/l at 26 degC after 48 hr by agar diffusion assay. It counts as functional. The note with it: read-out: GI. The method, boiled down:
as §1

Assay [17] has as its system Rhizoctonia solani. Description: In vitro fungicidal activity against Rhizoctonia solani assessed as mycelial growth inhibition at 100 mg/l at 26 degC after 48 hr by agar diffusion assay. Format: functional. The note with it: read-out: GI. The method, boiled down: as §1
The test system of assay [18] is Colletotrichum gossypii. Description: In vitro fungicidal activity against Colletotrichum gossypii assessed as mycelial growth inhibition at 50 mg/l at 26 degC after 48 hr by agar diffusion assay. Format: functional. The note with it: read-out: GI.

One may read the EC50 as the midpoint of the concentration-response curve. On to `CC(C)(C)C(=O)C(Oc1ccc(Cl)cc1)n1cncn1` (stereo not drawn) [TRIADIMEFON], for which the EC50 with Botrytis cinerea [1] stood at 41 µM; in the assay on Rhizoctonia solani [2], 14 µM; with Fusarium graminearum [4], 163 µM; in the assay on Fusarium oxysporum [6], 40 µM; in the assay with Colletotrichum gossypii [7], 19 µM; in the assay on Dothiorella gregaria [15] it was 317 µM. Besides, the inhibition of growth at 50 µg/mL with Fusarium oxysporum [3] is 91%; in the assay with Botrytis cinerea [5] it was 78%; with Dothiorella gregaria [8] it was 14%; in the assay with Rhizoctonia solani [11], 91%; in the assay with Fusarium graminearum [13], 59%; in the assay on Colletotrichum gossypii [18], 97%. Further, the inhibition of growth at 100 µg/mL with Fusarium graminearum [9] turned out to be 76%; with Dothiorella gregaria [10] it was 71%; in the assay with Fusarium oxysporum [12], 97%; in the assay on Colletotrichum gossypii [14], 100%; with Botrytis cinerea [16] it was 96%; with Rhizoctonia solani [17], 100%.
